GSIS activator: GLuc luminescence reporter in INS-1E cells, primary screen for activators of glucose-dependent secretion of insulin. INS-1E GLuc reporter insulin secretion, 2-3 h. activation, % at 16.6 µM. 370,000 tested, 0.61% active. AID 743287;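 active means lowest replicate activation of at least 40%, so every replicate reaches that level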
S100A4 MyoIIA: S100A4-myosin IIA interaction inhibition; P26447; S100A4/TAMRA-MyoIIA peptide fluorescence polarization; inhibition, % at 10.7 µM; 360,000 tested, 0.14% active; AID 652163;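 active means mean inhibition of at least 70% across replicates, with every replicate also reaching that level; inconclusive means mean inhibition reaches 70% but some replicates fall short; inactive means mean inhibition below 70%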
Target sequence (P26447 whole entry, looked up): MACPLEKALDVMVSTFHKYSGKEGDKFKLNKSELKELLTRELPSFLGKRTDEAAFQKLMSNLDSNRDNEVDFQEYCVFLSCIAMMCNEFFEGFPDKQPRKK
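assay system = human S100A4 monomer with TAMRA-labelled myosin IIA peptide | also added = labelled myosin peptide probe, 5 nM | incubation = 5 min between mix addition and reading | control set = DMSO and TFP controls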
RAD52 inh: RAD52 (human) annealing inhibition | P43351 | inhibition, % at 18.7 µM | recombinant RAD52 DNA annealing, FRET fluorescence | 360,000 tested, 0.46% active;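 active means every replicate showing at least 50% inhibition; inconclusive means mean inhibition at least 50% but not in every replicate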
Target sequence (P43351 whole entry, looked up): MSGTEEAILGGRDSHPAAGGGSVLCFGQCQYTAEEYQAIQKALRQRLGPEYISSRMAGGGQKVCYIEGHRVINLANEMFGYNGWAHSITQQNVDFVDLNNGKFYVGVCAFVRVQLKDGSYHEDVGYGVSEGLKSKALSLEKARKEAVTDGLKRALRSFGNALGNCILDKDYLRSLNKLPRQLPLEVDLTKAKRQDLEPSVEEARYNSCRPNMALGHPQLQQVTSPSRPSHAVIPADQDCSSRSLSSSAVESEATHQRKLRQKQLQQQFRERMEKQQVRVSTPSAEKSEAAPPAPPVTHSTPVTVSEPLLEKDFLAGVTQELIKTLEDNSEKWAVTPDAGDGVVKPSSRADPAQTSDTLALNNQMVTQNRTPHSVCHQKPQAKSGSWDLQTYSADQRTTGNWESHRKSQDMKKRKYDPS
ERAP1 inh: inhibitors of human ERAP1 aminopeptidase | Q9NZ08 | recombinant ERAP1, Leu-AMC fluorescence, 60 min | inhibition, % at 10.7 µM | 340,000 tested, 0.15% active;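 active means mean replicate inhibition of at least 30%, or all replicates individually reaching that 30% level; inactive means mean below 30% and not every replicate reaching it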
MLL AF4-AF9 inh: blocks AF4 peptide binding to human AF9 | P42568 | AlphaScreen, biotin-AF4 peptide binding to FLAG-AF9 | inhibition, % at 10 µM | 350,000 tested, 0.47% active | AID 651704;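 active means every replicate reaching a set inhibition limit, whatever the replicate mean, cut at about 25% in these data; inconclusive means mean inhibition reaches that limit but some replicates miss it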
Alpha interfer: AlphaScreen signal interference counter-screen hit. shares compounds with MLL AF4-AF9 inh. signal luminescence. AC50, µM (titrated, usually from 12 µM). 530 tested, 45% active; cut-off not given, nearly all actives have AC50 up to about 14 µM
Large screens that a line does not name were inactive (follow-up assays come after a bar, where shown). Hits are enriched below; roughly 1.5% of the tested compounds scored in any of these assays.

CC(C)NC(=O)N(C)C[C@H]1Oc2ccc(NS(=O)(=O)c3cccs3)cc2C(=O)N([C@@H](C)CO)C[C@@H]1C	none (no result: S100A4 MyoIIA, RAD52 inh, ERAP1 inh, MLL AF4-AF9 inh)
C[C@@H]1CN([C@@H](C)CO)C(=O)c2cc(NC(=O)C3CCCCC3)ccc2O[C@H]1CN(C)C(=O)NC1CCCCC1	none
CO[C@H]1CC[C@H]2CCOc3c(C#N)cccc3C(=O)N(C)C[C@H](c3ccccc3)CC(=O)N(C)C[C@H]1O2	S100A4 MyoIIA 120.8
C/C(=N\NC(=O)CSCc1ccccc1Cl)c1cc(O)ccc1O	MLL AF4-AF9 inh 25
C[C@@H]1CN([C@@H](C)CO)C(=O)Cc2cc(N(C)C)ccc2O[C@H]1CN(C)Cc1ccc(Cl)c(Cl)c1	MLL AF4-AF9 inh 48 | Alpha interfer 12µM
Cn1ccc2c(N3CCCCC3)cc3c(c21)C1CCC3C1 (stereo not given)	MLL AF4-AF9 inh 52 | Alpha interfer inactive
O=C(NCCCN1CCOCC1)c1cc2c([nH]c3ccccc32)c(-c2cccc(Br)c2)n1	none (no result: ERAP1 inh)
C[C@H]1CN([C@@H](C)CO)C(=O)c2cc(NC(=O)CCC(F)(F)F)ccc2O[C@H]1CN(C)Cc1ccc(Oc2ccccc2)cc1	none
O=C(C[C@H]1CC[C@H]2[C@@H](COC[C@H](O)CN2C(=O)Nc2ccccc2)O1)NCCCN1CCOCC1	none
CCN=C1S/C(=C\c2cc(Br)c(O)c(OC)c2)C(=O)N1CC	GSIS activator 52.6
COc1ccc(N2CCN(Cc3cc4c(cc3Br)OCCO4)CC2)cc1	MLL AF4-AF9 inh 26.9
COc1cccc(-c2sc3ccccc3c2-c2ccc(OCCN3CCCC3)cc2)c1	MLL AF4-AF9 inh inconclusive (no result: ERAP1 inh)
Cc1cc2ccccc2n1CCNC(=O)Cc1cccc2ccccc12	S100A4 MyoIIA 73
CO[C@@H]1CC[C@H]2CCOc3c(C#N)cccc3C(=O)N(C)C[C@@H](c3ccccc3)CC(=O)N(C)C[C@H]1O2	none
CCNC(=O)C[C@H]1CC[C@H]2[C@H](COc3ccc(NC(=O)Nc4ccccc4OC)cc3C(=O)N2C)O1	none
CCC(=O)N1C[C@@H](C)[C@@H](OC)CN(C)C(=O)c2ccc(NC(=O)NC(C)C)cc2OC[C@@H]1C	none
Cn1c(=O)n(Cc2ccccc2Br)c2ccccc21	GSIS activator 50
CN(C)c1cccc2c(C=C(C#N)C#N)ccc(N(C)C)c12	MLL AF4-AF9 inh 51 | Alpha interfer inactive
CCOC(=O)c1cnn(-c2ccccc2)c1-c1ccncc1	none
CCOc1cc(N2CCOCC2)c(OCC)cc1NC(=O)COC(=O)c1ccc(Cl)cc1N	none (no result: GSIS activator)
C[C@@H]1CCCCO[C@H](CN(C)S(=O)(=O)c2ccc(Cl)cc2)[C@H](C)CN([C@H](C)CO)C(=O)c2cc(N(C)C)ccc2O1	none
Cc1ccc2sc(N3CCN(C(=O)c4ccc([N+](=O)[O-])o4)CC3)nc2c1C	GSIS activator 87.4
c1ccc(CNc2ncnc3ccccc23)cc1	none (no result: GSIS activator)
COc1ccc(OC)c(C2=NOC(C(=O)Nc3c(C)n(C)n(-c4ccccc4)c3=O)C2)c1 (stereo not given)	none | Alpha interfer inactive
COc1ccccc1C(C)NS(=O)(=O)c1ccc(Cl)nc1 (stereo not given)	GSIS activator 44
CC(C)NC(=O)Nc1ccc2c(c1)CC(=O)N(C)C[C@H](C)[C@H](CN(C)S(C)(=O)=O)O2	none (no result: S100A4 MyoIIA, RAD52 inh, ERAP1 inh, MLL AF4-AF9 inh)
CCn1c(C)[n+](CCCS(=O)(=O)[O-])c2cc(Cl)c(Cl)cc21	none (no result: S100A4 MyoIIA, RAD52 inh, ERAP1 inh, MLL AF4-AF9 inh)
CNC[C@H]1Oc2cc(C#CCN(C)C)ccc2S(=O)(=O)N([C@H](C)CO)C[C@H]1C	none
COc1cccc(-c2sc3ccccc3c2-c2ccc(OCCN(C)C)cc2)c1	MLL AF4-AF9 inh 29 | Alpha interfer inactive
Cc1cc(C)c2oc(C(=O)NC3CCS(=O)(=O)C3)cc(=O)c2c1 (stereo not given)	none
COc1ccc(/C=C/C(=O)Nc2sc3c(c2C(=O)NCc2cccnc2)CCCC3)cc1	none (no result: MLL AF4-AF9 inh)
CN=c1scc(-c2cccs2)n1/N=C/c1ccccc1O	MLL AF4-AF9 inh 31 | Alpha interfer inactive
COc1ccccc1N(Cc1ccccc1)S(=O)(=O)c1cccc(C(=O)O)c1	none (no result: GSIS activator)
NCCc1c(-c2ccccc2)n(-c2ccccc2)c2ccccc12	MLL AF4-AF9 inh 47 | Alpha interfer 14µM
CCCCCCC1CCC(C(=O)Nn2c(C)nc3ccccc3c2=O)CC1 (stereo not given)	GSIS activator 69 (no result: S100A4 MyoIIA, RAD52 inh, ERAP1 inh, MLL AF4-AF9 inh)
O=c1c2ccccc2sn1-c1ccc(Cl)cc1Cl	ERAP1 inh 81.4
O=C(C[C@H]1C[C@H]2c3cc(NC(=O)NC4CCCC4)ccc3O[C@H]2[C@H](CO)O1)NCc1ccc(-c2ccccc2)cc1	none
CCCCOc1ccc(C2(C)NC(=O)NC2=O)cc1 (stereo not given)	none
C[C@H]1CN([C@@H](C)CO)S(=O)(=O)c2ccc(C3=CCCCC3)cc2O[C@H]1CN(C)C(=O)c1ccncc1	none
O=C(N/N=C/c1c(O)ccc2ccccc12)c1ccc[n+](CCO)c1	MLL AF4-AF9 inh 82 | Alpha interfer 0.61µM
Cc1ccc(-c2nc3cnccn3c2Nc2ccc3c(c2)OCO3)cc1	none (no result: GSIS activator)
Cn1cc(C(=O)N/N=C/c2c(O)ccc3ccccc23)ccc1=O	none | Alpha interfer inactive
Cn1c2ccccc2c2n[nH]c(=S)nc21	none (no result: GSIS activator)
c1ccc(-c2nc(NCC3CC3)nc3ccsc23)cc1	GSIS activator 78
CCCNC(=O)[C@@H]1[C@@H](CO)[C@@H]2Cn3c(ccc(-c4ccc(F)cc4)c3=O)[C@H]1N2CC	none
CO[C@H]1CN(C)C(=O)c2ccc(NS(=O)(=O)c3ccc(C)cc3)cc2OC[C@H](C)N(C(=O)NC(C)C)C[C@H]1C	none (no result: S100A4 MyoIIA, RAD52 inh, ERAP1 inh, MLL AF4-AF9 inh)
C[C@@H]1CCCCO[C@H](CN(C)C(=O)c2ccccc2)[C@H](C)CN([C@@H](C)CO)C(=O)c2cc(NS(=O)(=O)c3cn(C)cn3)ccc2O1	none
CC1=CC(C)(C)[N+](C)=CN1c1ccccc1	ERAP1 inh 51.2
COC(=O)C1=CC(C(=O)c2cccs2)=NN(c2ccc(OC)cc2)C1C(=O)OC (stereo not given)	MLL AF4-AF9 inh 32 | Alpha interfer inactive

Bioassay records (PubChem BioAssay)
